The source of these data is ChEMBL document CHEMBL1828603, “Synthesis, antimicrobial activity and possible mechanism of action of 9-bromo-substituted indolizinoquinoline-5,12-dione derivatives” (2011).

The term MIC denotes the lowest concentration that inhibits growth of the organism.

Converted amounts (≈) assume the structure as drawn. The source made the active and inactive calls. The rule behind the calls is not given here.

For experiment [1], the system named is Pseudomonas aeruginosa. The experiment in a line: Antimicrobial activity against Pseudomonas aeruginosa ATCC 27853 by broth microdilution method. The experiment is classed as functional. The procedure, abridged:
(§1)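 Two-fold broth microdilution in Mueller-Hinton broth. Compound in DMSO added to bacterial culture at 5 × 10^5 cells/ml, starting at 64 µg/ml, then serially doubled down. Incubated at 37 °C overnight and read as OD600. MIC taken as the minimum inhibitory concentration, obtained in at least two independent experiments.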

Experiment [2] relates to Candida albicans. The experiment in a line: Antifungal activity against Candida albicans ATCC 10231 by broth microdilution method. Type of experiment: functional.
For experiment [3], the system named is Staphylococcus aureus. The experiment in a line: Antimicrobial activity against Staphylococcus aureus ATCC 25923 by broth microdilution method. Type of experiment: functional. The procedure, abridged:
as §1
A general note: Broth dilution looks for growth in wells or tubes with falling amounts of substance.

The test system of experiment [4] is Escherichia coli. The experiment in a line: Antimicrobial activity against Escherichia coli ATCC 25922 by broth microdilution method. The experiment is classed as functional. The procedure, abridged:
as §1

Experiment [5] concerns Staphylococcus epidermidis. The experiment in a line: Antimicrobial activity against Staphylococcus epidermidis ATCC 12228 by broth microdilution method. Type of experiment: functional. The procedure, abridged: as §1
Experiment [6] concerns Enterococcus faecalis. The experiment in a line: Antimicrobial activity against Enterococcus faecalis ATCC 29212 by broth microdilution method. The experiment is classed as functional. The procedure, abridged: as §1
Experiment [7] has as its system Streptococcus. Briefly: Antimicrobial activity against hemolytic Streptococcus Group B CMCC 32210 by broth microdilution method. Type of experiment: functional. The procedure, abridged: as §1
The subject of experiment [8] is Staphylococcus aureus. The experiment in a line: Antimicrobial activity against methicillin-resistant Staphylococcus aureus ATCC 43300 by broth microdilution method. The experiment is classed as functional. In short, it runs like this:
(§2)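 Two-fold serial dilution in Mueller-Hinton broth, starting at 64 µg/ml. Compound was added as a DMSO solution to bacterial culture at 5 × 10^5 cells/ml, then double-diluted. Plates were incubated overnight at 37 °C and OD600 was read. MIC was taken from at least two independent experiments.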

Experiment [9] deals with Staphylococcus aureus. Briefly: Ratio of MIC for vancomycin to compound for methicillin-resistant Staphylococcus aureus ATCC 43300 by broth microdilution method. Type of experiment: functional.
Experiment [10] has as its system Salmonella enterica subsp. enterica serovar Paratyphi B. Briefly: Antimicrobial activity against Salmonella paratyphi B CMCC 50094 by broth microdilution method. The experiment is classed as functional. The procedure, abridged:
as §2

For experiment [11], the system named is Escherichia coli. The following applies: 1 to 125 uM.
In experiment [12] the test system is Staphylococcus aureus. The experiment in a line: Inhibition of Staphylococcus aureus topoisomerase 4-mediated relaxation of supercoiled pBR322 DNA at 1 uM after 30 mins by agarose gel electrophoretic analysis. In short, it runs like this: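 Relaxation assay with 1 U Topo IV and 0.5 µg supercoiled pBR322 DNA in HEPES–KOH pH 7.6 buffer (potassium glutamate, magnesium acetate, DTT, 1 mM ATP, BSA), 37 °C for 30 min. Stopped with chloroform/iso-amyl alcohol (24:1), then run on 1% agarose gel in TAE at 5 V/cm.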

In experiment [13] the test system is Escherichia coli. Briefly: Inhibition of Escherichia coli topoisomerase 4 assessed as decatenation of kDNA at 25 uM after 30 mins by electrophoresis. The procedure, abridged: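 Decatenation assay with 1 U Topo IV and 200 ng catenated kDNA in HEPES–KOH pH 7.6 buffer (potassium glutamate, magnesium acetate, DTT, 1 mM ATP, BSA), 37 °C for 30 min. Stopped with chloroform/iso-amyl alcohol (24:1), then run on 1% agarose gel in TAE at 10 V/cm.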

The target in experiment [14] is DNA gyrase (Staphylococcus aureus) (UniProt P0A0K8+P20831). The experiment in a line: Inhibition of Staphylococcus aureus DNA gyrase supercoiling activity using pHOT1 DNA as substrate at 125 uM after 60 mins by agarose gel electrophoretic analysis. The experiment is classed as protein-complex assay. In short, it runs like this: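 Supercoiling assay with 1 U DNA gyrase (E. coli or S. aureus) and 0.5 µg relaxed pHOT1 DNA in Tris–HCl pH 7.5 buffer (KCl, MgCl2, DTT, spermidine, 1 mM ATP, glycerol, BSA), ± compound, 37 °C for 60 min. Stopped with proteinase K, run on 1% agarose in TAE at 3 V/cm, stained with Gel Red and imaged under UV.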
Chain of DNA gyrase (Staphylococcus aureus) (P0A0K8 2-644 limits assumed): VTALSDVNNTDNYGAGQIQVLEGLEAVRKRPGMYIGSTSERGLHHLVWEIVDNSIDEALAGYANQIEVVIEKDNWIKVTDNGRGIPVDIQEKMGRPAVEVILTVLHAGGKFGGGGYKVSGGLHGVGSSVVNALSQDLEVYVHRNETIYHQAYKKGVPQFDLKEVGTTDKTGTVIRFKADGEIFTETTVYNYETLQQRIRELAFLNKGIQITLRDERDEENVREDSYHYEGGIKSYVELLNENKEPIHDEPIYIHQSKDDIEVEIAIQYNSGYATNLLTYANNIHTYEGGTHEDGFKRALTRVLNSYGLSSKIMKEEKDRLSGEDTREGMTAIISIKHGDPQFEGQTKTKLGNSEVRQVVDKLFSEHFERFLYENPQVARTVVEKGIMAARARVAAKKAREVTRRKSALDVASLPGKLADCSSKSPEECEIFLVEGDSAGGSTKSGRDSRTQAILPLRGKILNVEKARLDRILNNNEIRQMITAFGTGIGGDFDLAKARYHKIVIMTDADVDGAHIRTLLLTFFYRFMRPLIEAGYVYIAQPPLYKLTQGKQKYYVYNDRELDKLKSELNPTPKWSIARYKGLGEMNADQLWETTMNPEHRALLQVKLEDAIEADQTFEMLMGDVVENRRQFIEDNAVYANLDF
Chain of DNA gyrase (Staphylococcus aureus) (P20831 whole entry partner): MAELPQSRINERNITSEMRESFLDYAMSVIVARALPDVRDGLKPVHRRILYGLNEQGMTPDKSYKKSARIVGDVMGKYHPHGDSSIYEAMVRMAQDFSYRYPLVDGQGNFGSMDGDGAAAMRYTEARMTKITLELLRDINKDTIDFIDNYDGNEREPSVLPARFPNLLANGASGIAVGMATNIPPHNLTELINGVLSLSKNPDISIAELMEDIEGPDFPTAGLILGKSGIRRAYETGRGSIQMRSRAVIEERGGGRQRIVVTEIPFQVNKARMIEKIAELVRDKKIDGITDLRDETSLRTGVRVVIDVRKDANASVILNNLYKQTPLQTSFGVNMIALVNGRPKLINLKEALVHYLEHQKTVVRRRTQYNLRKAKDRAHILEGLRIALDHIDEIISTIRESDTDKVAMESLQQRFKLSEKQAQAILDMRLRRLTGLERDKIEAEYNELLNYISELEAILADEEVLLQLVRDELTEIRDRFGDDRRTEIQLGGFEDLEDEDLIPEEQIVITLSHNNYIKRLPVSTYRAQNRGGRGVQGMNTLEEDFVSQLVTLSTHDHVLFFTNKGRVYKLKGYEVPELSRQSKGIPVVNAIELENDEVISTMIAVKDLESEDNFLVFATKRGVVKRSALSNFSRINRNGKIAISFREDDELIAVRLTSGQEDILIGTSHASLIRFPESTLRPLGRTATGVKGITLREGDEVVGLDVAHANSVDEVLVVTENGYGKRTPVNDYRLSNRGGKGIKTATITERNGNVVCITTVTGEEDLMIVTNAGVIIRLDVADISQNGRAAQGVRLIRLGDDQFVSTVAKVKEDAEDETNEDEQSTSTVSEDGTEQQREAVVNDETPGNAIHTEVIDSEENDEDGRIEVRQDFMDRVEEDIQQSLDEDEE

For the molecule `COC(=O)c1c2c(n3cc(Br)ccc13)C(=O)c1ncccc1C2=O`, the MIC is over 64 µg/mL in experiment [1]; over 64 µg/mL in experiment [2]; 0.031 µg/mL (≈ 0.0805 µM) in experiment [3]; 64 µg/mL (≈ 166 µM) in experiment [4]; 0.016 µg/mL (≈ 0.0415 µM) in [5]; 0.031 µg/mL (≈ 0.0805 µM) in [6]. Further, the MIC was 0.031 µg/mL (≈ 0.0805 µM) in experiment [7], 0.063 µg/mL (≈ 0.164 µM) in experiment [8] and over 64 µg/mL in [10]. In addition, the Ratio in [9] came to 16.

As for `O=C1c2cccnc2C(=O)c2c1c(C(=O)OCC(F)(F)F)c1ccc(Br)cn21`, the MIC was over 64 µg/mL in [1]; over 64 µg/mL in experiment [2]; 0.031 µg/mL (≈ 0.0684 µM) in experiment [3]; over 64 µg/mL in experiment [4]; 0.016 µg/mL (≈ 0.0353 µM) in experiment [5]; 0.016 µg/mL (≈ 0.0353 µM) in experiment [6]. Further, the MIC was 0.031 µg/mL (≈ 0.0684 µM) in [7], 0.031 µg/mL (≈ 0.0684 µM) in experiment [8] and over 64 µg/mL in experiment [10]. Further, in experiment [9], the Ratio was 32.

Take `O=C1c2cccnc2C(=O)c2c1c(C(=O)OCCF)c1ccc(Br)cn21`: the minimum inhibitory concentration (MIC) is over 64 µg/mL in experiment [1]; over 64 µg/mL in experiment [2]; 0.031 µg/mL (≈ 0.0743 µM) in experiment [3]; over 64 µg/mL in experiment [4]; 0.016 µg/mL (≈ 0.0384 µM) in experiment [5]; 0.016 µg/mL (≈ 0.0384 µM) in experiment [6]. In addition, the MIC in experiment [7] was 0.031 µg/mL (≈ 0.0743 µM); in experiment [8], 0.063 µg/mL (≈ 0.151 µM); in experiment [10], over 64 µg/mL. Also, the Ratio in experiment [9] was found to be 16.

On to `CCN(CC)C(=O)c1c2c(n3cc(Br)ccc13)C(=O)c1ncccc1C2=O`, for which the MIC is over 64 µg/mL in experiment [1]; over 64 µg/mL in experiment [2]; 8 µg/mL (≈ 18.8 µM) in experiment [3]; over 64 µg/mL in experiment [4]; 16 µg/mL (≈ 37.5 µM) in [5]; 16 µg/mL (≈ 37.5 µM) in experiment [6]. Further, the results for the MIC in experiment [7], in [8] and in [10] were 8 µg/mL (≈ 18.8 µM), 16 µg/mL (≈ 37.5 µM) and over 64 µg/mL, respectively.

As for `CCN(CC)CCNC(=O)c1c2c(n3cc(Br)ccc13)C(=O)c1ncccc1C2=O`, the MIC in experiment [1] is over 64 µg/mL; in [2] it was over 64 µg/mL; in experiment [3] it was 4 µg/mL (≈ 8.52 µM); in experiment [4], over 64 µg/mL; in experiment [5] it was 2 µg/mL (≈ 4.26 µM); in [6], 4 µg/mL (≈ 8.52 µM). Besides, the minimum inhibitory concentration (MIC) in experiment [7] is 0.5 µg/mL (≈ 1.07 µM); in [8], 4 µg/mL (≈ 8.52 µM); in [10], over 64 µg/mL.

For the molecule `O=C1c2cccnc2C(=O)c2c1c(C(=O)N1CCSCC1)c1ccc(Br)cn21`, the MIC in experiment [1], in experiment [2], in [3], in experiment [4], in experiment [5] and in experiment [6] was over 64 µg/mL throughout. Besides, the MIC in experiment [7] is 64 µg/mL (≈ 140 µM); in experiment [8] it was 64 µg/mL (≈ 140 µM); in [10] it was over 64 µg/mL.

For `O=C1c2cccnc2C(=O)c2c1c(C(=O)NCCCN1CCCCC1)c1ccc(Br)cn21`, the MIC in experiment [1] is over 64 µg/mL; in experiment [2] it was over 64 µg/mL; in experiment [3] it was 2 µg/mL (≈ 4.04 µM); in experiment [4] it was over 64 µg/mL; in experiment [5], 8 µg/mL (≈ 16.1 µM); in experiment [6], 2 µg/mL (≈ 4.04 µM). The figures for the MIC in [7], in [8] and in [10] were 1 µg/mL (≈ 2.02 µM), 4 µg/mL (≈ 8.07 µM) and over 64 µg/mL, respectively.

On to `O=C1c2cccnc2C(=O)c2c1c(C(=O)NCCN1CCOCC1)c1ccc(Br)cn21`, for which the MIC in experiment [1] is 64 µg/mL (≈ 132 µM); in [2], over 64 µg/mL; in experiment [3], 1 µg/mL (≈ 2.07 µM); in experiment [4], 64 µg/mL (≈ 132 µM); in experiment [5] it was 4 µg/mL (≈ 8.28 µM); in experiment [6], 4 µg/mL (≈ 8.28 µM). For the same molecule, the MIC in experiment [7] is 0.5 µg/mL (≈ 1.03 µM); in experiment [8] it was 8 µg/mL (≈ 16.6 µM); in experiment [10], over 64 µg/mL.

With `CN(C)CCOC(=O)c1c2c(n3cc(Br)ccc13)C(=O)c1ncccc1C2=O`, the MIC in experiment [1] is over 64 µg/mL; in [2] it was over 64 µg/mL; in experiment [3], 0.13 µg/mL (≈ 0.294 µM); in [4] it was 2 µg/mL (≈ 4.52 µM); in [5] it was 0.13 µg/mL (≈ 0.294 µM); in experiment [6], 0.13 µg/mL (≈ 0.294 µM). Moreover, the MIC in experiment [7] was 0.031 µg/mL (≈ 0.0701 µM); in [8], 0.13 µg/mL (≈ 0.294 µM); in experiment [10], 1 µg/mL (≈ 2.26 µM).

Turning to `O=C1c2cccnc2C(=O)c2c1c(C(=O)N1CCCC1)c1ccc(Br)cn21`, the MIC in experiment [1] was over 64 µg/mL; in experiment [2], over 64 µg/mL; in [3], 8 µg/mL (≈ 18.9 µM); in experiment [4], over 64 µg/mL; in experiment [5], 32 µg/mL (≈ 75.4 µM); in experiment [6] it was over 64 µg/mL. Besides, the values for the MIC in experiment [7], in experiment [8] and in experiment [10] were 16 µg/mL (≈ 37.7 µM), 64 µg/mL (≈ 151 µM) and over 64 µg/mL, respectively.

In the case of `O=C1c2cccnc2C(=O)c2c1c(C(=O)OCCN1CCOCC1)c1ccc(Br)cn21`, the MIC is over 64 µg/mL in [1]; over 64 µg/mL in [2]; 0.25 µg/mL (≈ 0.516 µM) in experiment [3]; 32 µg/mL (≈ 66.1 µM) in experiment [4]; 0.25 µg/mL (≈ 0.516 µM) in [5]; 0.13 µg/mL (≈ 0.268 µM) in experiment [6]. Also, the MIC was 0.063 µg/mL (≈ 0.13 µM) in experiment [7], 0.25 µg/mL (≈ 0.516 µM) in [8] and over 64 µg/mL in experiment [10].

Regarding `CN(C)CCCNC(=O)c1c2c(n3cc(Br)ccc13)C(=O)c1ncccc1C2=O`, the MIC in experiment [1] is over 64 µg/mL; in experiment [2], over 64 µg/mL; in experiment [3] it was 4 µg/mL (≈ 8.79 µM); in experiment [4], over 64 µg/mL; in experiment [5], 8 µg/mL (≈ 17.6 µM); in experiment [6], 4 µg/mL (≈ 8.79 µM). In addition, the minimal inhibitory concentration (MIC) in experiment [7] was 1 µg/mL (≈ 2.2 µM); in [8] it was 4 µg/mL (≈ 8.79 µM); in [10], over 64 µg/mL.

On to `O=C(O)c1cn(C2CC2)c2cc(N3CCNCC3)c(F)cc2c1=O`, for which the inhibition result in experiment [11], in experiment [12] and in [13] was “Active” in each case. Moreover, the inhibition result in [14] was “inactive”.

`O=C1c2cccnc2C(=O)c2c1c(C(=O)NCCCN1CCCC1)c1ccc(Br)cn21`: the MIC in experiment [1] was over 64 µg/mL; in [2], over 64 µg/mL; in experiment [3] it was 8 µg/mL (≈ 16.6 µM); in [4] it was over 64 µg/mL; in experiment [5], 4 µg/mL (≈ 8.31 µM); in experiment [6] it was 4 µg/mL (≈ 8.31 µM). In addition, the MIC in experiment [7] is 1 µg/mL (≈ 2.08 µM); in experiment [8], 4 µg/mL (≈ 8.31 µM); in experiment [10], over 64 µg/mL.

As for `O=C1c2cccnc2C(=O)c2c1c(C(=O)NCCN1CCCCC1)c1ccc(Br)cn21`, the minimal inhibitory concentration (MIC) was 64 µg/mL (≈ 133 µM) in [1]; over 64 µg/mL in [2]; 1 µg/mL (≈ 2.08 µM) in experiment [3]; 64 µg/mL (≈ 133 µM) in experiment [4]; 1 µg/mL (≈ 2.08 µM) in experiment [5]; 2 µg/mL (≈ 4.15 µM) in [6]. In addition, the MIC in experiment [7] is 0.5 µg/mL (≈ 1.04 µM); in [8] it was 2 µg/mL (≈ 4.15 µM); in experiment [10] it was 64 µg/mL (≈ 133 µM).
